Active and inactive are the calls of the source. The calls are words filed in the database; no cut-off is given here.
Legend:
HeLa [1] = assay: Cell cycle arrest in human HeLa cells assessed as accumulation at sub-G1 phase at 6 uM after 24 hrs by flow cytometry analysis relative to control; type: functional
Summary of the method: (§1)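 About 1 × 10^6 cells per plate seeded overnight, then treated with compound and harvested at set times. Cells fixed in 75% ethanol at -20°C for 12-24 h and stained 1 h with 100 µg/ml PI, 100 µg/ml RNase A and 0.3% NP-40 in PBS. DNA content measured by flow cytometry; phase fractions compared with sham-treated cells.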

HeLa [2] = assay: Cell cycle arrest in human HeLa cells assessed as accumulation at S phase at 6 uM after 24 hrs by flow cytometry analysis relative to control; type: functional; summary of the method: as §1
HeLa [3] = assay: Cell cycle arrest in human HeLa cells assessed as accumulation at sub-G1 phase at 6 uM after 48 hrs by flow cytometry analysis relative to control; type: functional; summary of the method: as §1
HeLa [4] = assay: Cell cycle arrest in human HeLa cells assessed as accumulation at sub-G1 phase at 6 uM after 72 hrs by flow cytometry analysis relative to control; type: functional; summary of the method: as §1
HeLa [5] = assay: Cell cycle arrest in human HeLa cells assessed as accumulation at S phase at 6 uM after 72 hrs by flow cytometry analysis relative to control; type: functional; summary of the method: as §1
HeLa [6] = assay: Cell cycle arrest in human HeLa cells assessed as accumulation at G2/M phase at 6 uM after 72 hrs by flow cytometry analysis relative to control; type: functional; summary of the method: as §1
MDA-MB-231 [7] = assay: Cell cycle arrest in human MDA-MB-231 cells assessed as accumulation at sub-G1 phase at 6 uM after 12 hrs by flow cytometry analysis relative to control; type: functional
Summary of the method: (§2)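 Cells seeded overnight at about 1 × 10^6 per plate, treated next morning, and harvested at set times. Fixed in 75% ethanol at -20°C for 12-24 h, then stained 1 h in PBS with 0.3% NP-40, 100 µg/ml RNase A and 100 µg/ml propidium iodide. Phase distribution read from DNA content by flow cytometry against sham-treated cells.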

MDA-MB-231 [8] = assay: Cell cycle arrest in human MDA-MB-231 cells assessed as accumulation at S phase at 6 uM after 12 hrs by flow cytometry analysis relative to control; type: functional; summary of the method: as §1
MDA-MB-231 [9] = assay: Cell cycle arrest in human MDA-MB-231 cells assessed as accumulation at sub-G1 phase at 6 uM after 24 hrs by flow cytometry analysis relative to control; type: functional; summary of the method: as §2
MDA-MB-231 [10] = assay: Cell cycle arrest in human MDA-MB-231 cells assessed as accumulation at G2/M phase at 6 uM after 24 hrs by flow cytometry analysis relative to control; type: functional; summary of the method: as §1
MDA-MB-231 [11] = assay: Cell cycle arrest in human MDA-MB-231 cells assessed as accumulation at S phase at 6 uM after 48 hrs by flow cytometry analysis relative to control; type: functional; summary of the method: as §1
MDA-MB-231 [12] = assay: Cell cycle arrest in human MDA-MB-231 cells assessed as accumulation at G2/M phase at 6 uM after 48 hrs by flow cytometry analysis relative to control; type: functional; summary of the method: as §1
MDA-MB-231 [13] = assay: Cell cycle arrest in human MDA-MB-231 cells assessed as accumulation at sub-G1 phase at 6 uM after 72 hrs by flow cytometry analysis relative to control; type: functional; summary of the method: as §2
MDA-MB-231 [14] = assay: Cell cycle arrest in human MDA-MB-231 cells assessed as accumulation at S phase at 6 uM after 72 hrs by flow cytometry analysis relative to control; type: functional; summary of the method: as §1
MDA-MB-231 [15] = assay: Cell cycle arrest in human MDA-MB-231 cells assessed as accumulation at G2/M phase at 6 uM after 72 hrs by flow cytometry analysis relative to control; type: functional; summary of the method: as §1
[16] = Cell cycle arrest in human MCF10A cells assessed as accumulation at G0-G1 phase at 6 uM after 12 hrs by flow cytometry analysis relative to control; type: functional, cell-based; settings: MCF-10A; summary of the method: as §1
[17] = Cell cycle arrest in human MCF10A cells assessed as accumulation at G2/M phase at 6 uM after 12 hrs by flow cytometry analysis relative to control; type: functional, cell-based; settings: MCF-10A; summary of the method: as §1
[18] = Cell cycle arrest in human MCF10A cells assessed as accumulation at S phase at 6 uM after 24 hrs by flow cytometry analysis relative to control; type: functional, cell-based; settings: MCF-10A; summary of the method: as §1
[19] = Cell cycle arrest in human MCF10A cells assessed as accumulation at G2/M phase at 6 uM after 24 hrs by flow cytometry analysis relative to control; type: functional, cell-based; settings: MCF-10A; summary of the method: as §1
[20] = Cell cycle arrest in human MCF10A cells assessed as accumulation at sub-G1 phase at 6 uM after 48 hrs by flow cytometry analysis relative to control; type: functional, cell-based; settings: MCF-10A; summary of the method: as §1
[21] = Cell cycle arrest in human MCF10A cells assessed as accumulation at G0-G1 phase at 6 uM after 48 hrs by flow cytometry analysis relative to control; type: functional, cell-based; settings: MCF-10A; summary of the method: as §1
[22] = Cell cycle arrest in human MCF10A cells assessed as accumulation at G2/M phase at 6 uM after 48 hrs by flow cytometry analysis relative to control; type: functional, cell-based; settings: MCF-10A; summary of the method: as §1
[23] = Cell cycle arrest in human MCF10A cells assessed as accumulation at S phase at 6 uM after 72 hrs by flow cytometry analysis relative to control; type: functional, cell-based; settings: MCF-10A; summary of the method: as §1
[24] = Cell cycle arrest in human MCF10A cells assessed as accumulation at G2/M phase at 6 uM after 72 hrs by flow cytometry analysis relative to control; type: functional, cell-based; settings: MCF-10A; summary of the method: as §1
HeLa [25] = assay: Increase of histone 3 phosphorylation at Ser10 level in human HeLa cells at 6 uM after 48 hrs by Western blot analysis; type: functional, cell-based
Summary of the method: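 HeLa cells were sham-treated or given 6 µM and collected at set times. Lysed on ice in Tris pH 7.4/NaCl/EDTA/1% Triton X-100 with PMSF and protease inhibitors. 30-40 µg protein run on 8 or 10% gels, blotted to PVDF, probed overnight at 4°C and detected by ECL. Band levels normalized to GAPDH.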

HeLa [26] = assay: Induction of apoptosis in human HeLa cells assessed as membrane blebbing at 6 uM after 48 hrs by time lapse microscopy analysis; type: functional, cell-based
Summary of the method: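 Treated HeLa cells were followed by time-lapse microscopy, with images taken at set time points.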

HeLa [27] = assay: Induction of mitosis arrest in human HeLa cells assessed as disoriented tubulin structure at 6 uM after 12 hrs using DAPI staining by immunofluorescence microscopic analysis; type: functional, cell-based
Summary of the method: (§3)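 HeLa cells on coverslips treated 12 h, fixed in ice-cold methanol at -20°C. Stained with anti-α-tubulin and anti-lamin A (primary 1:200 overnight at 4°C, fluorescent secondary 1 h) and DAPI for DNA. Mitotic morphology scored by fluorescence microscopy.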

HeLa [28] = assay: Induction of mitosis arrest in human HeLa cells assessed as condensation of chromosome at 6 uM after 12 hrs using DAPI staining by immunofluorescence microscopic analysis; type: functional, cell-based; summary of the method: as §3
MDA-MB-231 [29] = assay: Antiproliferative activity against human MDA-MB-231 cells after 72 hrs by SRB assay; type: functional, cell-based; settings: MDA-MB-231, 72 h
Summary of the method: (§4)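 Cells seeded at 4,000-5,000/well for 16 h, then exposed 72 h to serial dilutions of compound in DMSO; sham DMSO as 100% and TCA-treated wells as 0%. Fixed in 10% TCA at 4°C for 1 h, stained with 0.4% SRB for 30 min, dye solubilised in 10 mmol Tris pH 10.5, read at 540 nm. IC50 from sigmoidal dose-response curves; two biological replicates, four technical each.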

[30] = Antiproliferative activity against human 184B5 cells after 72 hrs by SRB assay; type: cell-based; settings: 184B5, 72 h; summary of the method: as §4
[31] = Antiproliferative activity against human MCF10A cells after 72 hrs by SRB assay; type: cell-based; settings: MCF-10A; summary of the method: as §4

SMILES: FC(F)(F)c1cccc(/C=C\c2cc3ccccc3nc2Cl)c1
- Activity (HeLa [1]): 17.8%
- Activity (HeLa [2]): 8.1%
- Activity (HeLa [3]): 40.6%
- Activity (HeLa [4]): 46%
- Activity (HeLa [5]): 17.7%
- Activity (HeLa [6]): 12.1%
- Activity (MDA-MB-231 [7]): 8.5%
- Activity (MDA-MB-231 [8]): 18.2%
- Activity (MDA-MB-231 [9]): 12.8%
- Activity (MDA-MB-231 [10]): 38.3%
- Activity (MDA-MB-231 [11]): 15.4%
- Activity (MDA-MB-231 [12]): 18.6%
- Activity (MDA-MB-231 [13]): 31.3%
- Activity (MDA-MB-231 [14]): 14.2%
- Activity (MDA-MB-231 [15]): 14.4%
- Activity [16]: 31.3%
- Activity [17]: 11.4%
- Activity [18]: 34.3%
- Activity [19]: 8.3%
- Activity [20]: 12.9%
- Activity [21]: 63.6%
- Activity [22]: 6.2%
- Activity [23]: 12.1%
- Activity [24]: 4.9%
- Activity (HeLa [25]): Active
- Activity (HeLa [26]): Active
- Activity (HeLa [27]): Active
- Activity (HeLa [28]): Active
- IC50 (MDA-MB-231 [29]): 3.75 µM
- IC50 [30]: 6.15 µM
- IC50 [31]: 6.01 µM

From ChEMBL document CHEMBL3739264, “Synthesis and bio-evaluation of novel quinolino-stilbene derivatives as potential anticancer agents” (Bioorg Med Chem, 2015)
